# A selection: hits, their analogues and other compounds. The true share with any hit is near 1.7%.
# V-ATPase pHluor: regulators of yeast V-ATPase proton transport; S. cerevisiae, pHLuorin cytosolic pH fluorescence; response, % at 10 µM; 350,000 compounds, 0.37% hits; in the data active = response mostly above about 7.3%, no sharp cut-off; inactive = mostly below about 5.4%; note: actives read high
# SR-BI HDL uptake: mouse SR-BI HDL lipid transfer inhibition | Q61009 | ldlA[mSR-BI] CHO cells, DiI-HDL uptake fluorescence, 3 h | inhibition, % at 12.5 µM | 320,000 compounds, 0.96% hits | AID 488896;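 active = mean replicate inhibition of at least 70% and a set share of replicates each scoring 70 or more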
# NTR1 ag: activates human neurotensin receptor 1; NTR1-U2OS beta-arrestin-GFP spot imaging, agonist mode; P30989; activation, % at 20 µM; 330,000 compounds, 0.17% hits;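 active = activation at or above 40% of the spot to cytoplasm intensity ratio, with at least 20 cells analyzed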
# Target sequence (P30989 whole entry, looked up): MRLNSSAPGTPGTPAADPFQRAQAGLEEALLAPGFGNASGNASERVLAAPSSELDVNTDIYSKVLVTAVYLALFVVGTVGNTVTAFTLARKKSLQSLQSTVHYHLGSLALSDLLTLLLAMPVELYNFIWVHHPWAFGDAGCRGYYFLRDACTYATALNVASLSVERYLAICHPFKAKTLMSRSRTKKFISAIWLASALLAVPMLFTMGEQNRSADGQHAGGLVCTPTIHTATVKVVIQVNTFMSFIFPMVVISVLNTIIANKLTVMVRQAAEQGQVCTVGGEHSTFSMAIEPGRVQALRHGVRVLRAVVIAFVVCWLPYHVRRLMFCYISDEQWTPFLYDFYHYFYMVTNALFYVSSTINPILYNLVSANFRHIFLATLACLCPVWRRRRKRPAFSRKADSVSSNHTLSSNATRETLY
# CaV13 ICDI inh: Disruptors of the CACNA1D IQ motif to Ca2+-dependent inactivation inhibitor domain association, primary screening, Förster resonance energy transfer in intact living …. HEK cells, CFP/YFP FRET ICDI-IQ, plate reader, 10 min; percent FRET-ratio fall versus neutral wells. inhibition, % at 12.3 µM. 340,000 compounds, 0.098% hits. AID 743397;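 active = mean replicate inhibition of at least 30% and at least 1% of replicates passing that level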
# SR-BI DiI-HDL act: enhances SR-BI lipid uptake from DiI-HDL; CHO ldlA[mSR-BI] cells, DiI-HDL uptake fluorescence, 3 h; 100 = double the neutral-control signal; activation, % at 12.5 µM; 320,000 compounds, 0.096% hits;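 active = mean replicate activation of at least 60% and every replicate at or above 60%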
#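 Material – SR-BI-overexpressing, LDLR-lacking CHO cells · Medium – BSA-supplemented, HEPES-buffered Ham's F12, pH 7.4 · Doses – single concentration · Times – compound with DiI-HDL co-incubation, 3 h at 37 °C · Measured by – bottom-read fluorescence, 550/595 nm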
# Vif imaging: HIV Vif inhibition. HEK293T cells, Vif self-association by quenched fluorescence, imaging, 24 h. 340,000 compounds, 0.35% hits. inhibition, % at 7.49 µM. AID 602346; in the data active = inhibition above about 50%, passing the limit was not always enough
# VATPase regulator: yeast V-ATPase proton transport regulation; shares compounds with V-ATPase pHluor; S. cerevisiae pHLuorin cytosolic pH; response, % at 10 µM; 980 compounds, 2% hits; AID 602197; in the data active = response above about 24%
# Numbers stand for hits; . = inactive; ? = inconclusive; / = no result given.
SMILES,V-ATPase pHluor,SR-BI HDL uptake,NTR1 ag,CaV13 ICDI inh,SR-BI DiI-HDL act,Vif imaging,VATPase regulator
CCNc1nnc(CCn2nc(C)c(Br)c2C)s1,17.5,.,.,.,.,.,.
CCOC(=O)C1CCN(C(=O)CN(c2cccc(C(F)(F)F)c2)S(C)(=O)=O)CC1,12,.,.,/,.,.,.
CSc1ccc(/C=C(/Sc2nnc(-c3ccccc3)o2)C(=O)O)cc1,.,.,.,.,.,.,.
COc1ccc(CNC(=O)c2ccc3c(c2)NC(=O)C(C)S3)cc1 (stereo not given),.,/,.,.,/,/,/
COc1cccc(CNC(=O)[C@H]2CCCN2C(=O)[C@H]2CCCN2C(=O)c2ccccc2)c1,/,/,/,.,/,/,/
NC(=O)c1ccccc1OCC(=O)O,.,.,.,/,.,.,/
O=C(NC(=S)Nc1ccc(-c2ccccc2)cc1)c1ccccc1,.,.,/,.,?,.,/
O=C1CC(N2CCC(c3nc4ccccc4[nH]3)CC2)C(=O)N1c1cccc(F)c1 (stereo not given),5.8,.,.,.,.,.,.
C[C@H](CO)N1C[C@H](C)[C@@H](CN(C)S(=O)(=O)c2ccc(F)cc2)Oc2c(NC(=O)NC3CCCCC3)cccc2C1=O,12.9,.,.,.,.,.,.
Cc1nn(CC(=O)NC2CCC(C)CC2)c(C)c1[N+](=O)[O-] (stereo not given),.,.,.,.,.,.,/
CC(C)C[C@@H]1COc2cccc(N3CCCC3)c2S(=O)(=O)N1,/,/,/,.,/,/,/
COC(C(=O)Nc1c(F)cccc1F)c1ccccc1 (stereo not given),10.3,.,.,.,.,.,.
O=S(N1CCCCC1)C12CC3CC(CC(C3)C1)C2 (stereo not given),14.5,.,.,.,.,.,.
Cc1ccc(NCCC(=O)c2ccc(Br)cc2)cc1,.,.,.,.,.,.,/
Cc1ccc(CCNS(=O)(=O)c2cc3c(cc2C)n(C)c(=O)c(=O)n3C)cc1,10.1,.,.,.,.,.,.
Cc1cccc(NC(=O)c2cc(-c3cccnc3)nc3c(C)cccc23)n1,.,.,.,/,.,.,/
C(=N\Nc1nc(-c2ccccc2)cs1)/c1ccncc1,.,.,.,.,.,.,/
CC(=O)c1cccc(NS(=O)(=O)N2CCCCC2)c1,16,.,.,.,.,.,.
CCOC(=O)c1c(C)[nH]c(C(=O)COC(=O)c2cnc(C)cn2)c1C,11.2,.,.,.,.,/,.
COc1ccc(CNC(=O)CCC(=O)c2ccc(F)cc2)cc1OC,.,.,.,.,.,.,/
COc1ccc(CN2C(=O)c3cccnc3C2=O)cc1S(=O)(=O)N(C)c1ccc(C)cc1,.,.,.,.,.,.,/
CC(O)C(NS(=O)(=O)c1ccc2ccccc2c1)C(=O)OCC(=O)Nc1ccccc1OC(F)F (stereo not given),.,.,/,.,.,.,/
O=C(C/C(=N/O)c1ccccc1O)C(F)F,26.3,.,.,.,.,.,.
COc1ccccc1NC(=O)/C(C#N)=C/c1c(C)nn(-c2ccc(F)cc2)c1Cl,.,.,.,.,.,.,/
C[C@@H]1C=CCCO[C@]12C(=O)N(Cc1ccc(Br)cc1)c1cccc(Br)c12,/,/,/,.,/,/,/
SMILES,V-ATPase pHluor,SR-BI HDL uptake,NTR1 ag,CaV13 ICDI inh,SR-BI DiI-HDL act,Vif imaging,VATPase regulator
Cc1cccc(C)c1-n1c(C)cc(/C=N/NC(=O)CSc2ncccn2)c1C,.,.,.,.,.,.,/
CSc1ncccc1C(=O)Nc1ncc(C)s1,.,.,.,.,.,.,/
Cc1ccc(C(=O)OCCc2sc[n+](Cc3ccccc3)c2C)cc1,47,.,.,.,.,.,.
C[C@@H]1CN([C@@H](C)CO)S(=O)(=O)c2ccc(Br)cc2O[C@H]1CN(C)C(=O)c1ccccc1,69.1,/,/,.,/,.,.
COC(=O)C[C@@H]1C[C@H]2c3cc(NC(=O)Nc4ccccc4F)ccc3O[C@H]2[C@@H](CO)O1,/,/,/,.,/,/,/
O=C(CCN1C(=O)/C(=C\c2cccs2)SC1=S)Nc1ccccn1,6.2,.,.,.,.,.,.
N#CCc1c(C#N)c(N)nc(N2CCCC(O)C2)c1C#N (stereo not given),10.8,.,.,.,.,.,.
O=C(CCCSc1nnc(SCCCC(=O)c2ccc(F)cc2)s1)c1ccc(F)cc1,.,.,.,.,.,.,.
CC(=O)c1ccc(-c2c(C)cc3oc(=O)cc(-c4ccccc4)c3c2C)cc1,.,.,.,.,.,.,/
O=[N+]([O-])c1ccc2c(c1)-c1ccccc1C2=NO,20.3,.,/,.,.,.,119.1
O=S(=O)(c1ccc(Cl)nc1)N1CCc2ccccc21,11.8,.,.,.,.,.,.
C[C@@H]1C[C@H]2[C@@H]3CCC4=CC(=O)C=C[C@]4(C)[C@@]3(Cl)[C@@H](O)C[C@]2(C)[C@@]1(OC(=O)c1ccco1)C(=O)CCl,.,.,.,.,.,.,/
COc1ccc(-c2c(C)n([O-])c3c([n+]2=O)CCCC3)cc1,10.2,.,.,.,.,.,.
COc1ccc(/C=C2\CC/C(=C\c3ccc(OC)c(OC)c3)C2=O)cc1OC,.,.,.,.,.,.,/
Clc1cccc(CNCCCSc2ncccn2)c1Cl,.,.,.,.,.,.,/

# From PubChem
